Reference: ChEMBL document CHEMBL5705897, “Characterization of WZ4003 and HTH-01-015 as selective inhibitors of the LKB1-tumour-suppressor-activated NUAK kinases” (Biochem J, 2014)
Calls of active or inactive are those of the source. No cut-off for these calls is given here.

Key:
[1] = molecular target: MAP/microtubule affinity-regulating kinase 3 (Homo sapiens) (UniProt P27448); test: Inhibition of recombinant human N-terminal His6-tagged MARK3 (2 to 729 residues) expressed in baculovirus infected Sf21 cells assessed as remaining activity at 1 uM using CHKtide as substrate incubated for 30 mins in presence of [gamma-33P]ATP by filter binding method relative to control
MAP/microtubule affinity-regulating kinase 3 (Homo sapiens), sequence (P27448 whole entry, looked up, the tested form may be a part): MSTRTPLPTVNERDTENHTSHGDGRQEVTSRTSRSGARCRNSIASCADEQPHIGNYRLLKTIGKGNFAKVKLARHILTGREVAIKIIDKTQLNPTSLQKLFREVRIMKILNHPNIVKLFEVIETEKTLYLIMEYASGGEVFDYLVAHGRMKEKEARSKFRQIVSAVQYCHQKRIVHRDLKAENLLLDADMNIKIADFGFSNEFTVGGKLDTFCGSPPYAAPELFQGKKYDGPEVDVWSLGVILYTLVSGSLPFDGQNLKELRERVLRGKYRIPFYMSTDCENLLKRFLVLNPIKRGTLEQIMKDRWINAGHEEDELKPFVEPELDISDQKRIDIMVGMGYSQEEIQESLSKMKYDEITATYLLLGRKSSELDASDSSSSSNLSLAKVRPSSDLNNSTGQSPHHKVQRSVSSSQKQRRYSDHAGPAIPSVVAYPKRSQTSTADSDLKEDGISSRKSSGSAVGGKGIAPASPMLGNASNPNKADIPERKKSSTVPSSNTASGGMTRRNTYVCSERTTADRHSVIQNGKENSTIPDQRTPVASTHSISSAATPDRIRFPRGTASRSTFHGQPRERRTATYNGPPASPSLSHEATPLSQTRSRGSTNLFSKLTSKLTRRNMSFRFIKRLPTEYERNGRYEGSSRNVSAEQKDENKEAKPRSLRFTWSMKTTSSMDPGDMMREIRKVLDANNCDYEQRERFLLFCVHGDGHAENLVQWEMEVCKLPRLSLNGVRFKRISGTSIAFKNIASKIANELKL
Method in brief: (§1)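 Screened at the International Centre for Protein Kinase Profiling against a 140-kinase panel, with inhibitor at 0.1 or 1 μM; activity expressed as percentage of DMSO control reactions, mean of triplicate reactions.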

[2] = system: U2OS; test: Inhibition of cell invasion in human U2OS cells at 10 uM incubated for 16 hrs by matrigel based transwell assay; format: functional
Method in brief: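 Growth-factor-reduced Matrigel Transwell invasion: U2OS cells serum-deprived 2 h, detached, 2.5×10^5 cells in DMEM/1% BSA added to upper chambers in triplicate, DMEM/10% FBS as chemoattractant below; 16 h at 37 °C, 5% CO2 with or without 10 μM inhibitor in both compartments; cells on lower filter face fixed, stained, imaged ×10 and counted; mean ± S.D.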

[3] = molecular target: Calcium/calmodulin-dependent protein kinase type 1 (Homo sapiens) (UniProt Q14012); test: Inhibition of recombinant human N-terminal GST-tagged CAMK1alpha (2 to 369 residues) expressed in Escherichia coli assessed as remaining activity at 1 uM using YLRRRLSDSNF as substrate incubated for 30 mins in presence of [gamma-33P]ATP by filter binding method relative to control; method in brief: as §1
Calcium/calmodulin-dependent protein kinase type 1 (Homo sapiens), sequence (Q14012 whole entry, looked up, the tested form may be a part): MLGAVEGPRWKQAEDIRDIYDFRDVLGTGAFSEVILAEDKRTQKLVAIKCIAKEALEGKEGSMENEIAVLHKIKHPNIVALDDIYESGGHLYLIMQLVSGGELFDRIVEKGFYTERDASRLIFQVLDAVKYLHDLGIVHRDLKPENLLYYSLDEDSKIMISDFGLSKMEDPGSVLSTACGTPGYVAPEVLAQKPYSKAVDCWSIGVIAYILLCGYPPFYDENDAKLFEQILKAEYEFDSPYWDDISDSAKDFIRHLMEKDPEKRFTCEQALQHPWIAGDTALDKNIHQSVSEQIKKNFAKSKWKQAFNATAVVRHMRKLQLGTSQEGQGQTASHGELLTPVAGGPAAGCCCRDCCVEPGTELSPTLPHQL

[4] = molecular target: Mitogen-activated protein kinase 13 (Homo sapiens) (UniProt O15264); test: Inhibition of recombinant human GST-tagged P38delta (1 to 365 residues) expressed in Escherichia coli assessed as remaining activity at 1 uM using MBP as substrate incubated for 30 mins in presence of [gamma-33P]ATP by filter binding method relative to control; method in brief: as §1
Mitogen-activated protein kinase 13 (Homo sapiens), sequence (O15264 whole entry, the tested form may be a part): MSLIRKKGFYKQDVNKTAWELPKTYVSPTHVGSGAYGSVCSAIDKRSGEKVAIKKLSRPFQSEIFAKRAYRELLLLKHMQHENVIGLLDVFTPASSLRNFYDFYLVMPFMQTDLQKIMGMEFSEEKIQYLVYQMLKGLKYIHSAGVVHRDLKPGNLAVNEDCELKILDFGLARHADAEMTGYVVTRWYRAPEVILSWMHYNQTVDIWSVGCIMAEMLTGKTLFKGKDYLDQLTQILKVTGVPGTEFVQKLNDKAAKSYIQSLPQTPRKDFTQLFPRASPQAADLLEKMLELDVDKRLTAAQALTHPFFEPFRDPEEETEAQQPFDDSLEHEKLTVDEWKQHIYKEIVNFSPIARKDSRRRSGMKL

[5] = molecular target: Protein kinase C alpha type (Homo sapiens) (UniProt P17252); test: Inhibition of recombinant human N-terminal His6-tagged PKCalpha (1 to 672 residues) expressed in baculovirus infected Sf21 cells assessed as remaining activity at 1 uM using Histone H1 as substrate incubated for 30 mins in presence of [gamma-33P]ATP by filter binding method relative to control; method in brief: as §1
[6] = molecular target: Serine/threonine-protein kinase BRSK2 (Homo sapiens) (UniProt Q8IWQ3); test: Inhibition of recombinant human N-terminal His6-tagged BRSK2 (2 to 674 residues) expressed in baculovirus infected Sf21 cells assessed as remaining activity at 1 uM using KKLNRTLSFAEPG as substrate incubated for 30 mins in presence of [gamma-33P]ATP by filter binding method relative to control; method in brief: as §1
Serine/threonine-protein kinase BRSK2 (Homo sapiens), sequence (Q8IWQ3 whole entry, the tested form may be a part): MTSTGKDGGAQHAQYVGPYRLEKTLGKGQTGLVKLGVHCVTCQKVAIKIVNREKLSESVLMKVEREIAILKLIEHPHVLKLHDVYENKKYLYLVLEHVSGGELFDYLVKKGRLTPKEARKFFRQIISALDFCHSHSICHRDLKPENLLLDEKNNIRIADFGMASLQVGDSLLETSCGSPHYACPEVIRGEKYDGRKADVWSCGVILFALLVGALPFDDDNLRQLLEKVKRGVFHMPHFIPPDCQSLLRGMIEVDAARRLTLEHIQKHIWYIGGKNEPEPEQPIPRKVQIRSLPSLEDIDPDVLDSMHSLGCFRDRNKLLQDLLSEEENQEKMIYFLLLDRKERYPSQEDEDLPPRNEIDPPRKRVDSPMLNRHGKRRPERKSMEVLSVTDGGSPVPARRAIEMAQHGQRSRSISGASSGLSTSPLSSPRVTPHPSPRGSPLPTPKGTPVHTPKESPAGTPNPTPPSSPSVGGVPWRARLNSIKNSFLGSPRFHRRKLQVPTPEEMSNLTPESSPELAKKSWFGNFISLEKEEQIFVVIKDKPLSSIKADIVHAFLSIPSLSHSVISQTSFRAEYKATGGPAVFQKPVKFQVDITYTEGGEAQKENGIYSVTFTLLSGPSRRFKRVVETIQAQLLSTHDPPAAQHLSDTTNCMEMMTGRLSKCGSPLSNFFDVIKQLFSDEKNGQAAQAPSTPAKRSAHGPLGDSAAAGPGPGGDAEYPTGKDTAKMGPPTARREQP

[7] = molecular target: cAMP-dependent protein kinase catalytic subunit alpha (Homo sapiens) (UniProt P17612); test: Inhibition of recombinant human N-terminal GST-tagged PKAalpha (2 to 351 residues) expressed in Escherichia coli assessed as remaining activity at 1 uM using Kemptide as substrate incubated for 30 mins in presence of [gamma-33P]ATP by filter binding method relative to control; method in brief: as §1

CCC(=O)Nc1cccc(Oc2nc(Nc3ccc(N4CCN(C)CC4)cc3OC)ncc2Cl)c1
Activity [1]: 51% | inhibition [2]: Active | Activity [3]: 81% | Activity [4]: 63% | Activity [5]: 77% | Activity [6]: 75% | Activity [7]: 84%
